Measurements reported in ChEMBL document CHEMBL2029329, “Synthesis and biological evaluation of 1,4-diaryl-2-azetidinones as specific anticancer agents: activation of adenosine monophosphate activated protein kinase and induction of apoptosis” (J Med Chem, 2012).
Calls of active or inactive are those of the source. The calls are words filed in the database; no cut-off is given here.

Assays:
[1] = Antiproliferative activity in human renal cancer cells; type: functional, cell-based; details: Cancer cell lines
[2] = Antiproliferative activity in human HuTu 80 cells assessed as cell viability after 72 hrs by MTT assay; type: functional, cell-based, HuTu80
In short: (§1)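 Each line was grown in its own medium: DMEM for HuTu-80, EMEM/NEAA for MCF-7, EMEM/F12 for SKNBE, DMEM/F12 with 5% FBS for T84, Leibovitz's for the SW lines. Cells were seeded, left 24 h, then exposed to graded concentrations for 72 h. MTT was given 2 h, absorbance read at 570 nm. IC50 is 50% absorbance inhibition versus control, from dose-response curves; mean ± SD of ≥3 independent experiments, each in triplicate.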

[3] = test system: HeLa; assay: Antiproliferative activity in human HeLa cells assessed as cell viability at 10 uM after 48 hrs by MTT assay; type: functional, cell-based
In short: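 HeLa cells were kept in DMEM with 10% FBS at 37 °C, 5% CO2. They were seeded, left 24 h, then given 10 μM compound for 48 h. MTT was added for 2 h at 37 °C, formazan solubilized, absorbance read at 570 nm, and viability compared with control cells.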

[4] = test system: T84; assay: Antiproliferative activity in human T84 cells assessed as cell viability after 72 hrs by MTT assay; type: functional, cell-based; in short: as §1
[5] = Antiproliferative activity in human CCD-841-CoN cells assessed as cell viability at 10 uM after 72 hrs by MTT assay; type: cell-based
In short: (§2)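 Normal cells (CCD841CoN in EMEM/NEAA with 10% FBS; FHs74 in DMEM with 10% FBS, EGF 30 ng/mL, insulin 10 μg/mL) were seeded and grown for 24 h at 37 °C, 5% CO2, then given compound at 10 μM. Viability was read by MTT: 2 h at 37 °C, formazan solubilized, absorbance at 570 nm.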

[6] = test system: SW480; assay: Antiproliferative activity in human SW480 cells assessed as cell viability after 72 hrs by MTT assay; type: functional, cell-based; in short: as §1
[7] = test system: SW-620; assay: Antiproliferative activity in human SW620 cells assessed as cell viability after 72 hrs by MTT assay; type: functional, cell-based; in short: as §1
[8] = Antiproliferative activity in human SK-N-BE cells assessed as cell viability after 72 hrs by MTT assay; type: functional, cell-based; in short: as §1
[9] = Antiproliferative activity in human FHs74 cells assessed as cell viability at 10 uM after 72 hrs by MTT assay; type: cell-based; in short: as §2
[10] = test system: MCF7; assay: Antiproliferative activity in human MCF7 cells assessed as cell viability after 72 hrs by MTT assay; type: functional, cell-based; in short: as §1
[11] = molecular target: Tubulin (Sus scrofa, UniProt P02554+P02550); assay: Inhibition of porcine brain tubulin polymerization after 30 mins by spectrophotometry
In short: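 Porcine brain tubulin at 2.5 mg/mL was used in 80 mM PIPES pH 6.9, 1 mM MgCl2, 2 mM EGTA, 10% glycerol, with 1 mM GTP and graded compound (0.2% DMSO vehicle). Turbidity was followed at 340 nm, 37 °C.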

[12] = test system: SW48; assay: Antiproliferative activity in human SW48 cells assessed as cell viability after 72 hrs by MTT assay; type: functional, cell-based; in short: as §1
[13] = molecular target: T1, AMP-activated protein kinase, AMPK (Homo sapiens) (UniProt P54646+O43741+P54619+Q9UGJ0+Q9Y478+Q13131+Q9UGI9); assay: Induction of AMPK phosphorylation at Thr172 residue in human […] cells at 30 nM after 24 hrs by Western blot analysis; type: cell-based
In short: (§3)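 HuTu-80 cells were exposed to 30 nM compound for 24 h, with 0.1% DMSO as vehicle. pT172-AMPK and pS792-Raptor were blotted from total RIPA extracts with vinculin for loading. pS15-p53 and total p53 were blotted from nuclear extracts with fibrillarin as nuclear control.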

[14] = test system: HuTu 18; assay: Effect on AKT phosphorylation at ser473 in insulin-stimulated human […] cells at 30 nM after 24 hrs by Western blot analysis; type: cell-based
In short: (§4)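 HuTu-80 cells were exposed to 30 nM compound for 24 h, with 0.1% DMSO as vehicle. They were then mock treated or stimulated with 10 μg/mL insulin for 10 min. Total RIPA extracts were probed by Western blot for pS473-Akt and total Akt, with vinculin as loading control.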

[15] = test system: HuTu80; assay: Induction of apoptosis in human HuTu 80 cells assessed as PARP cleavage at 30 nM after 24 hrs by Western blot analysis
[16] = molecular target: T1, AMP-activated protein kinase, AMPK (Homo sapiens); assay: Induction of AMPK-mediated p53 phosphorylation at ser15 residue in human […] cells at 30 nM after 24 hrs by Western blot analysis; type: cell-based; in short: as §3
[17] = molecular target: T1, AMP-activated protein kinase, AMPK (Homo sapiens); assay: Induction of AMPK-mediated p53 pser15 accumulation in human […] cells at 30 nM after 24 hrs by Western blot analysis; type: cell-based; in short: as §3
[18] = Cell cycle arrest in human HuTu 80 cells assessed as […] at sub-G1 phase at 30 nM by propidium iodide-based flow cytometry; type: functional; details: HuTu80, TDE = time-dependent effect
[19] = Cell cycle arrest in human HuTu 80 cells assessed as accumulation at sub-G1 phase at 30 nM after 48 hrs by propidium iodide-based flow cytometry (reference value: 3.3 %); details: HuTu80
[20] = molecular target: T1, AMP-activated protein kinase, AMPK (Homo sapiens); assay: Induction of AMPK-mediated raptor phosphorylation at ser792 residue in human […] cells at 30 nM after 24 hrs by Western blot analysis; type: cell-based; in short: as §3
[21] = test system: HuTu 18; assay: Effect on AKT phosphorylation at ser473 in human […] cells at 30 nM after 24 hrs by Western blot analysis; type: cell-based; in short: as §4
[22] = Cell cycle arrest in human HuTu 80 cells assessed as accumulation at G2/M phase at 30 nM after 48 to 72 hrs by propidium iodide-based flow cytometry; type: functional; details: HuTu80
In short: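 HuTu-80 cells were exposed to 30 nM compound for 48 and 72 h, with 0.1% DMSO as vehicle. Cells were trypsinized, washed in PBS, fixed in 75% ethanol at 4 °C and stained with propidium iodide. DNA content was measured by flow cytometry.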

[23] = molecular target: T1, AMP-activated protein kinase, AMPK (Homo sapiens); assay: Induction of AMPK phosphorylation at Thr172 residue in human SW48 cells at 30 nM after 16 hrs by Western blot analysis; type: cell-based
In short: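 SW48 cells were exposed to 30 nM compound for 16 h, with 0.1% DMSO as vehicle. Total RIPA lysates (with protease and phosphatase inhibitors) were blotted for pT172-AMPK and total AMPK.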

[24] = Cell cycle arrest in human HuTu 80 cells assessed as […] at sub-G1 phase at 30 nM after 72 hrs by propidium iodide-based flow cytometry (reference value: 4.3 %); type: functional; set-up: scale not given: the % may be the effect or the level left; details: HuTu80
[25] = test system: HuTu80; assay: Induction of apoptosis in human HuTu 80 cells assessed as caspase-3 cleavage at 30 nM after 24 hrs by Western blot analysis

COc1ccc([C@@H]2[C@H](O)C(=O)N2c2cc(OC)c(OC)c(OC)c2)cc1[N+](=O)[O-]
IC50 [1]: 29.2 nM
IC50 ([2]; Homo sapiens, HuTu80, 72 h): 529 nM

COc1ccc([C@@H]2[C@H](O)C(=O)N2c2cc(OC)c(OC)c(OC)c2)cc1N
IC50 ([2]; Homo sapiens, HuTu80, 72 h): 101 nM

COc1ccc([C@@H]2[C@H](O)C(=O)N2c2cc(OC)cc(OC)c2)cc1 (racemic)
IC50 ([2]; Homo sapiens, HuTu80, 72 h): 125 nM
Activity [3]: Active

COc1ccc([C@H]2[C@H](O)C(=O)N2c2cc(OC)cc(OC)c2)cc1 (racemic) [listing 1 of 2 here]
IC50 ([4]; Homo sapiens, T84, 72 h): 5.73 nM
Activity [5]: Non-toxic
IC50 ([6]; Homo sapiens, SW480, 72 h): 24.2 nM
IC50 ([7]; Homo sapiens, SW-620, 72 h): 6.6 nM
IC50 ([2]; hutu80): 9.05 nM
IC50 ([8]; sk-n-be): 2.25 nM
Activity [9]: Non-toxic
IC50 ([10]; Homo sapiens, MCF7, 72 h): 5.19 nM
IC50 [11]: 3600 nM
IC50 ([12]; Homo sapiens, SW48, 72 h): 12.1 nM

COc1ccc([C@@H]2[C@H](O)C(=O)N2c2cc(OC)c(OC)c(OC)c2)cc1O (racemic)
IC50 ([2]; Homo sapiens, HuTu80, 72 h): 28.8 nM
Activity [3]: Active

COc1ccc([C@H]2[C@H](O)C(=O)N2c2cc(OC)c(OC)c(OC)c2)cc1O (racemic) [listing 1 of 2 here]
IC50 ([4]; t84): 45.4 nM
IC50 ([6]; Homo sapiens, SW480, 72 h): 22.1 nM
IC50 ([7]; sw-620): 13.6 nM
IC50 ([2]; hutu80): 13.4 nM
IC50 ([8]; sk-n-be): 4.2 nM
IC50 ([10]; Homo sapiens, MCF7, 72 h): 6.14 nM
IC50 [11]: 3800 nM
IC50 ([12]; Homo sapiens, SW48, 72 h): 15.2 nM

COc1ccc(N2C(=O)[C@@H](O)[C@H]2c2cc(OC)c(OC)c(OC)c2)cc1O (racemic)
IC50 ([2]; Homo sapiens, HuTu80, 72 h): 2550 nM
Activity [3]: Active

COc1ccc(N2C(=O)[C@@H](O)[C@@H]2c2cc(OC)c(OC)c(OC)c2)cc1O (racemic)
IC50 ([2]; Homo sapiens, HuTu80, 72 h): 406 nM
Activity [3]: Active

COc1ccc([C@H]2[C@H](O)C(=O)N2c2cc(OC)c(OC)c(OC)c2)cc1O (racemic) [listing 2 of 2 here]
Activity [13]: Active
Activity [14]: inactive
Activity [15]: Active
Activity [16]: Active
Activity [17]: Active
Activity [18]: tde
Activity [19]: 22.9%
Activity [20]: Active
Activity [21]: inactive
Activity [3]: Active
Activity [22]: Active
Activity [23]: Active
Activity [24]: 32.7%
Activity [25]: Active

COc1ccc([C@H]2[C@H](O)C(=O)N2c2cc(OC)cc(OC)c2)cc1 (racemic) [listing 2 of 2 here]
Activity [13]: Active
Activity [14]: inactive
Activity [15]: Active
Activity [16]: Active
Activity [17]: Active
Activity [18]: tde
Activity [19]: 28.5%
Activity [20]: Active
Activity [21]: inactive
Activity [3]: Active
Activity [22]: Active
Activity [23]: Active
Activity [24]: 35%
Activity [25]: Active

COc1ccc([C@H]2[C@H](O)C(=O)N2c2cc(OC)cc(OC)c2)cc1 (stereo in doubt; (+))
IC50 ([4]; t84): 6.77 nM
IC50 ([6]; sw480): 16.7 nM
IC50 ([7]; sw-620): 8.58 nM
IC50 ([2]; hutu80): 8.02 nM
IC50 ([8]; sk-n-be): 1.12 nM
IC50 ([10]; mcf7): 4.01 nM
IC50 [11]: 1300 nM
IC50 ([12]; sw48): 11.1 nM

COc1ccc([C@H]2[C@H](O)C(=O)N2c2cc(OC)c(OC)c(OC)c2)cc1O (stereo in doubt; (+))
IC50 ([4]; t84): 20.3 nM
Activity [5]: Non-toxic
IC50 ([6]; sw480): 12.5 nM
IC50 ([7]; sw-620): 3.37 nM
IC50 ([2]; hutu80): 3.05 nM
IC50 ([8]; sk-n-be): 1.32 nM
Activity [9]: Non-toxic
IC50 ([10]; mcf7): 4.47 nM
IC50 [11]: 1610 nM
IC50 ([12]; sw48): 9.81 nM

COc1ccc([C@H]2[C@H](O)C(=O)N2c2cc(OC)cc(OC)c2)cc1 (stereo in doubt; (-))
IC50 ([2]; hutu80): 83.5 nM

COc1ccc([C@H]2[C@H](O)C(=O)N2c2cc(OC)c(OC)c(OC)c2)cc1O (stereo in doubt; (-))
IC50 ([2]; hutu80): 590 nM

COc1ccc(/C=C\c2cc(OC)c(OC)c(OC)c2)cc1O [COMBRETASTATIN A4]
IC50 ([4]; Homo sapiens, T84, 72 h): 23.4 nM
IC50 ([6]; Homo sapiens, SW480, 72 h): 3.63 nM
Activity [15]: Active
IC50 ([7]; Homo sapiens, SW-620, 72 h): 1.52 nM
IC50 ([2]; Homo sapiens, HuTu80, 72 h): 1.37 nM
Activity [17]: Active
Activity [19]: 24.6%
IC50 ([8]; Homo sapiens, SK-N-BE, 72 h): 0.58 nM
Activity [3]: Active
IC50 ([10]; Homo sapiens, MCF7, 72 h): 1.11 nM
Activity [24]: 34%
Activity [25]: Active
IC50 ([12]; Homo sapiens, SW48, 72 h): 3.32 nM
